Test results as given in ChEMBL document CHEMBL1132213, “Tyrosine kinase inhibitors. 15. 4-(Phenylamino)quinazoline and 4-(phenylamino)pyrido[d]pyrimidine acrylamides as irreversible inhibitors of the ATP binding site of the epidermal growth factor receptor” (J Med Chem, 1999).
Where “and” joins values, the source holds several entries; their conditions need not be identical. Identical values can stand only once.

Columns and labels:
A-431 [1] = test: In vivo activity against A431 xenograft in nude mice, ratio of treated/control median tumor mass at 260 mg/kg peroral dose; conditions: route oral
A-431 [2] = test: Difference in days for treated (T) and control (C) A431 cell tumors to reach 750 mg at 75 mg/kg ip dose; format: functional; conditions: route intraperitoneal
Method in brief: (§1)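 Nude (NCr nu/nu) mice of 18–22 g were randomized and implanted sc in the right axilla with serially passaged A431 or H125 tumor fragments on day 0. Dosing by average cage weight (6 mice/group) ip or po began at 100–150 mg tumor mass. The ip vehicle was 6% dimethylacetamide/94% 50 mM sodium lactate pH 4.0 suspension; later suspensions used 0.5% methylcellulose. T/C = median treated/control tumor mass ×100% on the last therapy day. T−C = days for tumors to reach 750 mg.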

NCI-H125 [3] = test: In vivo activity against H125 xenograft in nude mice, ratio of treated/control median tumor mass at 50 mg/kg ip dose; format: functional; conditions: route intraperitoneal
Method in brief: as §1

NCI-H125 [4] = test: In vivo activity against H125 xenograft in nude mice, weight change at 250 mg/kg peroral dose; format: functional; conditions: route oral
Method in brief: as §1

Mus musculus [5] = test: In vivo activity against tumor xenograft in nude mice, weight change at 75 mg/kg ip dose; format: functional; conditions: route intraperitoneal
Method in brief: as §1

A-431 [6] = test: Difference in days for treated (T) and control (C) A431 cell tumors to reach 750 mg at 260 mg/kg peroral dose; format: functional; conditions: route oral
Method in brief: as §1

A-431 [7] = test: In vivo activity against A431 cell tumor xenograft in nude mice at 75 ip mg/kg dose; format: functional
Method in brief: as §1

[8] = biological target: T1, Receptor tyrosine-protein kinase erbB-2 (Homo sapiens, UniProt P04626); test: Inhibition of heregulin-stimulated autophosphorylation of ERBB2 receptor kinase in MDA-MB-453 cells.; format: cell-based
T1 sequence (P04626 whole entry): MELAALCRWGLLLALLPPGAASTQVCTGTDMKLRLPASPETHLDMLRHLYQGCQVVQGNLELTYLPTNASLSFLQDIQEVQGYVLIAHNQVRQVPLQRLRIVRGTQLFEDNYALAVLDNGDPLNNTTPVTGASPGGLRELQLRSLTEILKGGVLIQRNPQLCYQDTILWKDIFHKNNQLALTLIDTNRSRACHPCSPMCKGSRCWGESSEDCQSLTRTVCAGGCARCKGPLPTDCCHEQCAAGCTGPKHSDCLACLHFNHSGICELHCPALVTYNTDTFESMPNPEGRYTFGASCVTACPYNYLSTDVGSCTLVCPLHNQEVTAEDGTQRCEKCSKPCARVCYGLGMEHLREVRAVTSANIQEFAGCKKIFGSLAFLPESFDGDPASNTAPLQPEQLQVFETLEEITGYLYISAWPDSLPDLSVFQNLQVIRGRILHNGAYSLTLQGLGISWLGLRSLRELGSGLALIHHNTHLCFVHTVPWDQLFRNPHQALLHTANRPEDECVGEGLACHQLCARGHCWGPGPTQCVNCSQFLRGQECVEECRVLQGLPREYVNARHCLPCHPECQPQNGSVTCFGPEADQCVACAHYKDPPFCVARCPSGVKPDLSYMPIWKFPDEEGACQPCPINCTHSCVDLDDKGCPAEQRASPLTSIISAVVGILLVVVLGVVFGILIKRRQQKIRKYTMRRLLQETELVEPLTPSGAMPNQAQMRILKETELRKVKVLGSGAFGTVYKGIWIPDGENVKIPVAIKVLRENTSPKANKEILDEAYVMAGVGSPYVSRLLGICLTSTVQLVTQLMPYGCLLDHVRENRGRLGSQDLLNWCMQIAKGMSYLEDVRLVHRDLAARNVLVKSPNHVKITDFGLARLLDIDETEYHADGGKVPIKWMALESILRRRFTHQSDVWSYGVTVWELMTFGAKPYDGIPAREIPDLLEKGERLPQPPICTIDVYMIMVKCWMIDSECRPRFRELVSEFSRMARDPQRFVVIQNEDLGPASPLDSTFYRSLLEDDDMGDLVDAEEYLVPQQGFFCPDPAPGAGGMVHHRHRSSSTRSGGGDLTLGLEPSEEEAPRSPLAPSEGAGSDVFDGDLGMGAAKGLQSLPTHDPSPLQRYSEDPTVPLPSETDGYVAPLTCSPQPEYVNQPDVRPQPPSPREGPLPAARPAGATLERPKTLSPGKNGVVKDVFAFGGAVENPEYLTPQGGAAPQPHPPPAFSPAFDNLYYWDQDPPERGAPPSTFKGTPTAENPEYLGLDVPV
Method in brief: (§2)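 MDA-MB-453 cells in αMEM/F12 with 10% FBS were grown to 90% confluency and held serum-free for 18 h. Cells were treated 1 h with varied inhibitor concentrations, then stimulated 5 min with heregulin (10 ng/mL) and lysed in boiling Laemmli buffer. Read-out was SDS-PAGE and antiphosphotyrosine Western blot with [125I]protein A detection and laser densitometry. IC50 is the average of two experiments.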

NCI-H125 [9] = test: Difference in days for treated (T) and control (C) tumors to reach 750 mg at 250 mg/kg peroral dose; format: functional; conditions: route oral
Method in brief: as §1

A-431 [10] = test: In vivo activity against A431 xenograft in nude mice, weight change at 260 mg/kg peroral dose; conditions: route oral
NCI-H125 [11] = test: In vivo activity against H125 xenograft in nude mice, ratio of treated/control median tumor mass at 250 mg/kg peroral dose; format: functional; conditions: route oral
Method in brief: as §1

NCI-H125 [12] = test: Difference in days for treated (T) and control (C) H125 cell tumors to reach 750 mg at 50 mg/kg ip dose; format: functional; conditions: route intraperitoneal
Method in brief: as §1

NCI-H125 [13] = test: In vivo activity against H125 xenograft in nude mice, weight change at 50 mg/kg ip dose; format: functional; conditions: route intraperitoneal
Method in brief: as §1

[14] = biological target: T2, Epidermal growth factor receptor (Homo sapiens, UniProt P00533)
T2 sequence (P00533 whole entry): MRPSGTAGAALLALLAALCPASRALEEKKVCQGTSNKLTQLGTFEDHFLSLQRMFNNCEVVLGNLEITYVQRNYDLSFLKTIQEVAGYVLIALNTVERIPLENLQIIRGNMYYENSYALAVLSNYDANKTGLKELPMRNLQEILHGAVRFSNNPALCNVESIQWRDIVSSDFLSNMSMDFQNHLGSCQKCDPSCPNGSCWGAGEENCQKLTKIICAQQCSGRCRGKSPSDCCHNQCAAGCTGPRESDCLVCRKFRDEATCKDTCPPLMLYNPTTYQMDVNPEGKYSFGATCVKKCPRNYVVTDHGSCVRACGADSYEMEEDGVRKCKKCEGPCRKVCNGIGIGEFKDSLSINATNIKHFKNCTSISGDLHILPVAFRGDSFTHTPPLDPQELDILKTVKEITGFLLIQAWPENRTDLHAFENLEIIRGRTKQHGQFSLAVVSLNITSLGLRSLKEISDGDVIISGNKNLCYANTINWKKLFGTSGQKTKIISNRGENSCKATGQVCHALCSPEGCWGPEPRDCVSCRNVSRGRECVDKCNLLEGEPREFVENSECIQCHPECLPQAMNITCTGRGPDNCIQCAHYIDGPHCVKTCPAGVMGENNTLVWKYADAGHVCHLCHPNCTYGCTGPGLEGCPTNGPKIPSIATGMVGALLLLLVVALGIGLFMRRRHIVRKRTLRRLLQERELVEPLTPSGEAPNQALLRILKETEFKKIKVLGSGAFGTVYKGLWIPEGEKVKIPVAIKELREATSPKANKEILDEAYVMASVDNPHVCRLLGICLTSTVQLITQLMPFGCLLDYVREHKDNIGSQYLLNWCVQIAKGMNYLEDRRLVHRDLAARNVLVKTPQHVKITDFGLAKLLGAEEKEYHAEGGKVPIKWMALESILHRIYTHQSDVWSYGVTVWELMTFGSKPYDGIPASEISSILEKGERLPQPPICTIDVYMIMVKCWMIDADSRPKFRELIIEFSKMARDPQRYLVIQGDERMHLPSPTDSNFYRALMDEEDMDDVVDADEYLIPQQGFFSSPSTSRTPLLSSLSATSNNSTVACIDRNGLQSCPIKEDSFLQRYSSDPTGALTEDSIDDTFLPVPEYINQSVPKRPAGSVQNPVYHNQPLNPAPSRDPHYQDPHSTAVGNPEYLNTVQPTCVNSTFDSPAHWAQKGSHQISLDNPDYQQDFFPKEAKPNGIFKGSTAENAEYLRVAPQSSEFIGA

NCI-H125 [15] = test: (§3) In vivo activity against H125 xenograft in nude mice, weight change at 200 mg/kg peroral dose; format: functional; conditions: route oral
Method in brief: as §1

A-431 [16] = test: (§4) In vivo activity against A431 xenograft in nude mice, weight change at 200 mg/kg peroral dose; format: functional, organism-based; design: dose 200 mg/kg
Method in brief: as §1

A-431 [17] = test: In vivo activity against A431 xenograft in nude mice, ratio of treated/control median tumor mass at 200 mg/kg peroral dose; format: functional; conditions: route oral
Method in brief: as §1

Mus musculus [18] = test: Difference in days for treated (T) and control (C) tumors to reach 750 mg at 200 mg/kg ip dose; format: functional; conditions: route intraperitoneal
Method in brief: as §1

NCI-H125 [19] = test: In vivo activity against H125 xenograft in nude mice, ratio of treated/control median tumor mass at 200 mg/kg peroral dose; format: functional; conditions: route oral
Method in brief: as §1

[20] = biological target: T2, Epidermal growth factor receptor; remark: listed apart in the source
NCI-H125 [21] = test: In vivo activity against H125 xenograft in nude mice, ratio of treated/control median tumor mass at 9.6 mg/kg peroral dose; format: functional; conditions: route intraperitoneal, in the assay text read “intraperitoneal” for “peroral”
A-431 [22] = test: In vivo activity against A431 xenograft in nude mice, ratio of treated/control median tumor mass at 212 mg/kg peroral dose; format: functional; conditions: dose 12 mg/kg; route intraperitoneal; in the assay text read “12 mg/kg intraperitoneal dose” for “212 mg/kg peroral dose”
Method in brief: as §1

A-431 [23] = test: In vivo activity against A431 xenograft in nude mice, weight change at 12 mg/kg ip dose; format: functional; conditions: route intraperitoneal
Method in brief: as §1

A-431 [24] = test: Difference in days for treated (T) and control (C) A431 cell tumors to reach 750 mg at 12 mg/kg ip dose; format: functional; conditions: route intraperitoneal
Method in brief: as §1

NCI-H125 [25] = test: Difference in days for treated (T) and control (C) H125 cell tumors to reach 750 mg at 9.6 mg/kg ip dose; format: functional; conditions: route intraperitoneal
Method in brief: (§5)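 NCr nu/nu mice (18–22 g, 6/dose group) implanted sc in the right axilla with serially passaged H125 NSCLC fragments on day 0. Dosing ip by average cage weight as a fine suspension in 6% dimethylacetamide/94% 50 mM sodium lactate pH 4.0, started at tumor mass 100–150 mg. Read-outs were body weight change and treated-minus-control days to reach 750 mg.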

NCI-H125 [26] = test: as §3; format: functional, organism-based; design: dose 200 mg/kg
Method in brief: as §1

NCI-H125 [27] = test: In vivo activity against H125 xenograft in nude mice, weight change at 9.6 mg/kg ip dose; format: functional; conditions: route intraperitoneal
Method in brief: as §5

A-431 [28] = test: as §4; format: functional; conditions: route oral
Method in brief: as §1

A-431 [29] = test: Difference in days for treated (T) and control (C) A431 cell tumors to reach 750 mg at 40 mg/kg peroral dose; format: functional; conditions: route oral
Method in brief: as §1

Mus musculus [30] = test: Difference in days for treated (T) and control (C) tumors to reach 750 mg at 200 mg/kg peroral dose; format: functional; conditions: route oral
Method in brief: as §1

A-431 [31] = test: In vivo activity against A431 xenograft in nude mice, weight change at 40 mg/kg peroral dose; format: functional; conditions: route oral
Method in brief: as §1

A-431 [32] = test: In vivo activity against A431 xenograft in nude mice, ratio of treated/control median tumor mass at 40 mg/kg peroral dose; format: functional; conditions: route oral
Method in brief: as §1

[33] = biological target: T1, Receptor tyrosine-protein kinase erbB-2; test: Inhibition of heregulin-stimulated autophosphorylation of erbB2 in MDA-MB-453 cells.; format: cell-based
Method in brief: as §2

A-431 [34] = test: In vivo activity against A431 xenograft in nude mice, weight change at 47 mg/kg ip dose; format: functional; conditions: route intraperitoneal
Method in brief: as §1

A-431 [35] = test: In vivo activity against A431 xenograft in nude mice, weight change at 1150 mg/kg peroral dose; format: functional; conditions: dose 150 mg/kg; route oral; in the assay text read “150 mg/kg” for “1150 mg/kg”
Method in brief: as §1

A-431 [36] = test: Difference in days for treated (T) and control (C) A431 cell tumors to reach 750 mg at 47 mg/kg ip dose; format: functional; conditions: route intraperitoneal
Method in brief: as §1

A-431 [37] = test: In vivo activity against A431 xenograft in nude mice, ratio of treated/control median tumor mass at 47 mg/kg ip dose; format: functional; conditions: route intraperitoneal
Method in brief: as §1

NCI-H125 [38] = test: In vivo activity against H125 xenograft in nude mice, ratio of treated/control median tumor mass at 50 mg/kg peroral dose; format: functional; conditions: route oral
Method in brief: as §1

A-431 [39] = test: In vivo activity against A431 xenograft in nude mice, ratio of treated/control median tumor mass at 150 mg/kg peroral dose; format: functional; conditions: route oral
Method in brief: as §1

C=CC(=O)Nc1ccc2ncnc(Nc3cccc(C)c3)c2c1
T/C (A-431 [1]): 3% | T-C (A-431 [2]): 32.3 days | T/C (NCI-H125 [3]): 15% | Weight change (NCI-H125 [4]): -0.1 g | Weight change (Mus musculus [5]): -2.2 g | T-C (A-431 [6]): 28.2 days | T/C (A-431 [7]): 11% | IC50 [8]: 22 nM | T-C (NCI-H125 [9]): 10.5 days | Weight change (A-431 [10]): -1.3 g | T/C (NCI-H125 [11]): 24% | T-C (NCI-H125 [12]): 11.9 days | Weight change (NCI-H125 [13]): 0 g

C=CC(=O)Nc1cc2c(Nc3ccc(F)c(Br)c3)ncnc2cn1
IC50 [14]: 0.72 nM | Weight change (NCI-H125 [15]): -1.8 g | Weight change (A-431 [16]): Weight gain | T/C (A-431 [17]): 13% | IC50 [8]: 1.1 nM | T-C (Mus musculus [18]): 51.1 days and 18.2 days | T/C (NCI-H125 [19]): 19% | IC50 [20]: 2.1 nM

C=CC(=O)Nc1cc2c(Nc3cccc(Br)c3)ncnc2cn1
T/C (NCI-H125 [21]): 26% | T/C (A-431 [22]): 17% | Weight change (A-431 [23]): -2.4 g | T-C (A-431 [24]): 12 days | IC50 [8]: 3.9 nM | T-C (NCI-H125 [25]): 8.7 days | Weight change (NCI-H125 [26]): Weight gain | Weight change (NCI-H125 [27]): -1.3 g | T-C (Mus musculus [18]): 24.3 days and 16.5 days | T/C (NCI-H125 [19]; 200 mg/kg): 11% and 20%

C=CC(=O)Nc1ccc2ncnc(N3CCc4ccc(Br)cc43)c2c1
IC50 [20]: 9.9 nM

C=CC(=O)Nc1ccc2ncnc(Nc3ccc(Oc4ccccc4)cc3)c2c1
IC50 [8]: 8.6 nM

C=CC(=O)Nc1cc2c(Nc3ccc(F)c(Cl)c3)ncnc2cn1
IC50 [14]: 0.77 nM | Weight change (NCI-H125 [15]): -1.8 g | T/C (A-431 [17]): 12% | Weight change (A-431 [28]): -0.3 g | IC50 [8]: 3 nM | T-C (Mus musculus [18]): 18.3 days and 12.7 days | T/C (NCI-H125 [19]): 27% | IC50 [20]: 3.3 nM

C=CC(=O)Nc1ccc2c(Nc3cccc(Br)c3)ncnc2c1
IC50 [14]: 0.45 nM | IC50 [8]: 73 nM

C=CC(=O)Nc1ccc2ncnc(Nc3ccc(F)c(Br)c3)c2c1
IC50 [14]: 0.69 nM | IC50 [8]: 7.3 nM | IC50 [20]: 2.7 nM

C=CC(=O)Nc1ccc2ncnc(Nc3ccc(F)c(Cl)c3)c2c1
IC50 [14]: 0.75 nM | Weight change (NCI-H125 [15]): -0.3 g | T-C (A-431 [29]): 20.8 days | T-C (Mus musculus [30]): 27.4 days | IC50 [8]: 4.3 nM | Weight change (A-431 [31]): 0 g | T/C (A-431 [32]): 11% | T/C (NCI-H125 [19]): 16% | IC50 [20]: 3.1 nM

C=CC(=O)Nc1cc2c(Nc3cccc(C)c3)ncnc2cn1
IC50 [33]: 8.8 nM

C=CC(=O)Nc1ccc2ncnc(Nc3cccc(Br)c3)c2c1
T/C (NCI-H125 [3]): 15% | Weight change (A-431 [34]): -1 g | Weight change (A-431 [35]): -1.7 g | T-C (A-431 [36]): 29 days and 15.7 days | T/C (A-431 [37]): 2% | T/C (NCI-H125 [38]): 8% | IC50 [8]: 5.7 nM | T/C (A-431 [39]): 2% | Weight change (NCI-H125 [13]): -1.5 g

C=CC(=O)Nc1ccc2ncnc(Nc3ccc(F)c(Cl)c3)c2n1
IC50 [8]: 12 nM

C=CC(=O)Nc1ccc2ncnc(Nc3ccc(F)c(Br)c3)c2n1
IC50 [14]: 1.2 nM | IC50 [8]: 26 nM | IC50 [20]: 18 nM
